How the values were obtained:
[1] = target: Serine/threonine-protein kinase haspin (Homo sapiens) (UniProt Q8TF76); experiment: Inhibition of human Haspin (471 to end residues ) assessed as residual activity at 10 uM using RARTLSFAEPG as substrate after 40 mins by [gamma-33ATP] radiometric assay relative to control
[2] = target: Serine/threonine-protein kinase 38-like (Homo sapiens) (UniProt Q9Y2H1); experiment: Inhibition of recombinant human NDR2 (83 to end residues) assessed as residual activity at 10 uM using RSRSRSRSRSRSRSR as substrate measured after 40 mins in presence of [gamma33P]ATP by scintillation counting based radiometry assay relative to control
[3] = target: Dual specificity mitogen-activated protein kinase kinase 6 (Homo sapiens) (UniProt P52564); experiment: Inhibition of recombinant human MKK6 assessed as residual activity at 10 uM by scintillation counting based radiometry assay relative to control
[4] = target: Tyrosine-protein kinase Yes (Homo sapiens) (UniProt P07947); experiment: Inhibition of recombinant full-length human Yes assessed as residual activity at 10 uM using poly(Glu, Tyr) 4:1 as substrate incubated for 40 mins in presence of [gamma33P]ATP by scintillation counting based radiometry assay relative to control
[5] = target: Dual specificity protein kinase CLK4 (Homo sapiens) (UniProt Q9HAZ1); experiment: Inhibition of recombinant human CLK4 (128 to end residues) assessed as residual activity at 10 uM using YRRAAVPPSPSLSRHSSPHQS(p)EDEEE as substrate incubated 40 mins in presence of [gamma-33ATP] by scintillation counting based radiometry assay relative to control
[6] = target: Homeodomain-interacting protein kinase 3 (Homo sapiens) (UniProt Q9H422); experiment: Inhibition of human HIPK3 (161 to 562 residues) assessed as residual activity at 10 uM using myelin basic protein as substrate after 40 mins by [gamma-33ATP] radiometric assay relative to control
[7] = target: Serine/threonine-protein kinase PLK1 (Homo sapiens) (UniProt P53350); experiment: Inhibition of recombinant full-length human Plk1 assessed as residual activity at 10 uM using casein as substrate incubated for 40 mins in presence of [gamma33P]ATP by scintillation counting based radiometry assay relative to control
[8] = target: Ephrin type-A receptor 1 (Homo sapiens) (UniProt P21709); experiment: Inhibition of recombinant human EphA1 (568 to end residues) assessed as residual activity at 10 uM using KKKSPGEYVNIEF as substrate at 40 mins in presence of [gamma-33ATP] by scintillation counting based radiometry assay relative to control
[9] = tested on: Eukaryotic elongation factor 2 kinase (Homo sapiens), O00418 [H23R]; experiment: Inhibition of recombinant human eEF-2K H23R mutant (2 to end residues) assessed as residual activity at 10 uM using RKKFGESEKTKTK as substrate at 40 mins in presence of [gamma-33ATP] by scintillation counting based radiometry assay relative to control
[10] = target: Casein kinase I isoform gamma-1 (Homo sapiens) (UniProt Q9HCP0); experiment: Inhibition of recombinant human CK1gamma1 assessed as residual activity at 10 uM using KRRRALS(p)VASLPGL as substrate incubated for 40 mins in presence of [gamma-33ATP] by scintillation counting based radiometry assay relative to control
[11] = target: Serine/threonine-protein kinase LATS2 (Homo sapiens, UniProt Q9NRM7); experiment: Binding affinity to wild-type human partial length LATS2 (Q641 to V1088 residues) expressed in mammalian expression system assessed as dissociation constant by Kinomescan method
How it was run: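 KINOMEscan competition binding assay. Kinase bound at each concentration of test compound was quantified by qPCR and plotted against log10 compound concentration to derive Kd.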

Homo sapiens = species: Homo sapiens; experiment: Inhibition of recombinant full length human PKBalpha S478G mutant assessed as residual activity at 10 uM using GRPRTSSFAEGKK as substrate incubated for 40 mins in presence of [gamma33P]ATP by scintillation counting based radiometry assay relative to control
[12] = target: CDK2/Cyclin A1 (Homo sapiens) (UniProt P24941+P78396); experiment: Inhibition of recombinant full length human CDK2/CyclinA assessed as residual activity at 10 uM using Histone H1 as substrate incubated for 40 mins in presence of [gamma-33ATP] by scintillation counting based radiometry assay relative to control; type: protein-complex assay
[13] = target: Serine/threonine-protein kinase PAK 5 (Homo sapiens) (UniProt Q9P286); experiment: Inhibition of recombinant human PAK5 (425 to end residues) assessed as residual activity at 10 uM using RRRLSFAEPG as substrate measured after 40 mins in presence of [gamma33P]ATP by scintillation counting based radiometry assay relative to control
[14] = target: Epidermal growth factor receptor (Homo sapiens) (UniProt P00533); experiment: Inhibition of recombinant human EGFR (696 to end residues) assessed as residual activity at 10 uM using poly(Glu, Tyr) 4:1 as substrate at 40 mins in presence of [gamma-33ATP] by scintillation counting based radiometry assay relative to control
[15] = target: Calcium/calmodulin-dependent protein kinase type II subunit delta (Homo sapiens) (UniProt Q13557); experiment: Inhibition of recombinant full length human CaMK2delta assessed as residual activity at 10 uM using […] incubated for 40 mins in presence of [gamma-33ATP] by scintillation counting based radiometry assay relative to control
[16] = target: G protein-coupled receptor kinase 3 (Homo sapiens) (UniProt P35626); experiment: Inhibition of recombinant full length human GRK3 assessed as residual activity at 10 uM using casein as substrate at 40 mins in presence of [gamma-33ATP] by scintillation counting based radiometry assay relative to control
[17] = tested on: Tyrosine-protein kinase ABL1 (Homo sapiens), P00519 [Y253F]; experiment: Inhibition of human ABL1 Y253F mutant (27 to end residues) assessed as residual activity at 10 uM using EAIYAAPFAKKK as substrate incubated for 40 mins in presence of [gamma-33ATP] by scintillation counting based radiometry assay relative to control
[18] = target: Serine/threonine-protein kinase pim-1 (Homo sapiens) (UniProt P11309); experiment: Inhibition of recombinant full length human Pim1 assessed as residual activity at 10 uM using KKRNRTLTV as substrate incubated for 40 mins in presence of [gamma33P]ATP by scintillation counting based radiometry assay relative to control
[19] = target: Serine/threonine-protein kinase TAO1 (Homo sapiens) (UniProt Q7L7X3); experiment: Inhibition of recombinant human TAO1 (1 to 327 residues) assessed as residual activity at 10 uM using myelin basic protein as substrate incubated for 40 mins in presence of [gamma33P]ATP by scintillation counting based radiometry assay relative to control
[20] = target: Tyrosine-protein kinase SYK (Homo sapiens) (UniProt P43405); experiment: Inhibition of recombinant human full length SYK assessed as residual activity at 10 uM using poly(Glu, Tyr) 4:1 as substrate incubated for 40 mins in presence of [gamma33P]ATP by scintillation counting based radiometry assay relative to control

Chain of Serine/threonine-protein kinase PLK1 (Homo sapiens) (P53350 whole entry): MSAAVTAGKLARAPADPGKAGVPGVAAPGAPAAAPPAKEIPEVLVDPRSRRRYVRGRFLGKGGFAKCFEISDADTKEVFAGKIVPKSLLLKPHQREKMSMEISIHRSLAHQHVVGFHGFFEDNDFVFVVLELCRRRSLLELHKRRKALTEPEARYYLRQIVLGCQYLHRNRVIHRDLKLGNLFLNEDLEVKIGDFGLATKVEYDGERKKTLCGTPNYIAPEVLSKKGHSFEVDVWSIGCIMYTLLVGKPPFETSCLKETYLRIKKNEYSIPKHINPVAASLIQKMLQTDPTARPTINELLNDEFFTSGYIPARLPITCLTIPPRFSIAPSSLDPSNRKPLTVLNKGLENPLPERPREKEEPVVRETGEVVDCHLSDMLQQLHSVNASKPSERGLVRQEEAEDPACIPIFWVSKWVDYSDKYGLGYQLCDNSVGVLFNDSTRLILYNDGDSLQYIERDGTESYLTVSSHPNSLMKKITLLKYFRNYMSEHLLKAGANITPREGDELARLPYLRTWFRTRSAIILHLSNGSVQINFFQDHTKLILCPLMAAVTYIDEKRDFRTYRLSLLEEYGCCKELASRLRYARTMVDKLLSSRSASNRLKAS
Chain of Homeodomain-interacting protein kinase 3 (Homo sapiens) (Q9H422 whole entry, looked up, the tested form may be a part): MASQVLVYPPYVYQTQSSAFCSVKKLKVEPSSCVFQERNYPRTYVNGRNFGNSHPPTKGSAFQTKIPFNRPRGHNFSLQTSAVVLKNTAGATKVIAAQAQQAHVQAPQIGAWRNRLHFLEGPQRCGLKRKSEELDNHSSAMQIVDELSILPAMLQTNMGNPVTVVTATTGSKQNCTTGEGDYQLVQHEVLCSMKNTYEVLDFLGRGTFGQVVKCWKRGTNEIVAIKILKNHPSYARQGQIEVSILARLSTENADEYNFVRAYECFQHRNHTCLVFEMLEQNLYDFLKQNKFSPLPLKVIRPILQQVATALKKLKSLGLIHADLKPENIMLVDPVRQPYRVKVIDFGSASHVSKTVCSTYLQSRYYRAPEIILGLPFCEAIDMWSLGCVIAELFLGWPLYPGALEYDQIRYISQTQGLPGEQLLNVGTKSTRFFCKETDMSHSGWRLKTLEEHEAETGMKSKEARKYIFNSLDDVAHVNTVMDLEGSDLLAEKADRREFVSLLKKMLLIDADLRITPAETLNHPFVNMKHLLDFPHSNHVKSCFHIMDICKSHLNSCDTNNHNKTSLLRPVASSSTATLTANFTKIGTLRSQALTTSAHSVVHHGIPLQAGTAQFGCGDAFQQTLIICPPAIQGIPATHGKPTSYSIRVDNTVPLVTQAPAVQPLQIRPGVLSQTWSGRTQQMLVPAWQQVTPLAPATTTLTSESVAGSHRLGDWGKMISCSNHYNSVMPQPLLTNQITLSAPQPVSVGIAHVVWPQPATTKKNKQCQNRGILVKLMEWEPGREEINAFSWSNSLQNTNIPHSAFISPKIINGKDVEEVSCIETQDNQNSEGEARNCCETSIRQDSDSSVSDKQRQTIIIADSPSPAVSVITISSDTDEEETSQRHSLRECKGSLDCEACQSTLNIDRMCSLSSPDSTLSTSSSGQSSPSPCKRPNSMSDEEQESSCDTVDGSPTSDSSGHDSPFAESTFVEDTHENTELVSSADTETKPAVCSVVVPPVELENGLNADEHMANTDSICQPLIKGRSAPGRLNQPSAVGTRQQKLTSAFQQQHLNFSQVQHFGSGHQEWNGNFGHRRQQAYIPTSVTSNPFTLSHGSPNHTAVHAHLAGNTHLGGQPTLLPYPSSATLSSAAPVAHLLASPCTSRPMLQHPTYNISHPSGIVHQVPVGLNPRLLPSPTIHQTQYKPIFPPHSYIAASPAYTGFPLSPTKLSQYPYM
Chain of Serine/threonine-protein kinase TAO1 (Homo sapiens) (Q7L7X3 whole entry, the tested form may be a part): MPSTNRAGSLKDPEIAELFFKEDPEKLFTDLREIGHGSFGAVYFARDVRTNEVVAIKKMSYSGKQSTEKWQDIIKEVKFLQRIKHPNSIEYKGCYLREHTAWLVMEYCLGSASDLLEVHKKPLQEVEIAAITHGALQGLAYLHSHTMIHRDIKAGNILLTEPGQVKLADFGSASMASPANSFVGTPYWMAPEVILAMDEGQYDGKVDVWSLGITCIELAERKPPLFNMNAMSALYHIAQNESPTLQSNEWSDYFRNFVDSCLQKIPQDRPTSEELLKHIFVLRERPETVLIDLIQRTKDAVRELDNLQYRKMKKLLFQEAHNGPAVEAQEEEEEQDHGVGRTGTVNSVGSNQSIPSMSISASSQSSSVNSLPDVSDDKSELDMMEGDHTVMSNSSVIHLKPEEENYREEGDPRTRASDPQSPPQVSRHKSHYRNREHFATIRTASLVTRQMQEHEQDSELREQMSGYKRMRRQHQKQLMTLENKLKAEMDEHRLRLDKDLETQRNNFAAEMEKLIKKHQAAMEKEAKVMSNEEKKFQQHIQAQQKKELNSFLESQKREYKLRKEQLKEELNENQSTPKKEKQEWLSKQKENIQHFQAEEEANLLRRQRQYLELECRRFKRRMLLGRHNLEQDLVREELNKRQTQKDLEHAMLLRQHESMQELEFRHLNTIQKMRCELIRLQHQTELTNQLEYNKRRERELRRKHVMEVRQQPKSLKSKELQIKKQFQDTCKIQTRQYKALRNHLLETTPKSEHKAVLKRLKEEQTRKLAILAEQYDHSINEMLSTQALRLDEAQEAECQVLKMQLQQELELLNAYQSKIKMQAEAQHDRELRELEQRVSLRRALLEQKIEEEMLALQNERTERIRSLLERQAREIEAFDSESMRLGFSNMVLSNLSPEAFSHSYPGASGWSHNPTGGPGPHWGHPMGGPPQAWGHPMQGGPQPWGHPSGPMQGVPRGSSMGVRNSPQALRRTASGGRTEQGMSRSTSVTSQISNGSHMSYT
Chain of Tyrosine-protein kinase Yes (Homo sapiens) (P07947 2-543 limits assumed): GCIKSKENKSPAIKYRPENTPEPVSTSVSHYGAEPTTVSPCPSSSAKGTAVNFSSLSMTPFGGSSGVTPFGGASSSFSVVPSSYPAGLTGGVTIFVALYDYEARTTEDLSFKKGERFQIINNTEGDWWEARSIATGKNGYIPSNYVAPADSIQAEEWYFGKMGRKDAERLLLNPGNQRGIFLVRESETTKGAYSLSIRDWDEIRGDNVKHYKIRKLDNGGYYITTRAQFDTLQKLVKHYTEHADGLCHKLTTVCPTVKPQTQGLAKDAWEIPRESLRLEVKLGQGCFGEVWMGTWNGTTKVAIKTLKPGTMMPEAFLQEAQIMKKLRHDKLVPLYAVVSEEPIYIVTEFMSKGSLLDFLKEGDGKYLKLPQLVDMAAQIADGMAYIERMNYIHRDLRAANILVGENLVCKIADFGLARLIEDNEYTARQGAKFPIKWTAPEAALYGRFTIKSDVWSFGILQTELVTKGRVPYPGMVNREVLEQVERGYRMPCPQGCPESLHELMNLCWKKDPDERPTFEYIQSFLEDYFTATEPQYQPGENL
Chain of Serine/threonine-protein kinase PAK 5 (Homo sapiens) (Q9P286 whole entry, looked up): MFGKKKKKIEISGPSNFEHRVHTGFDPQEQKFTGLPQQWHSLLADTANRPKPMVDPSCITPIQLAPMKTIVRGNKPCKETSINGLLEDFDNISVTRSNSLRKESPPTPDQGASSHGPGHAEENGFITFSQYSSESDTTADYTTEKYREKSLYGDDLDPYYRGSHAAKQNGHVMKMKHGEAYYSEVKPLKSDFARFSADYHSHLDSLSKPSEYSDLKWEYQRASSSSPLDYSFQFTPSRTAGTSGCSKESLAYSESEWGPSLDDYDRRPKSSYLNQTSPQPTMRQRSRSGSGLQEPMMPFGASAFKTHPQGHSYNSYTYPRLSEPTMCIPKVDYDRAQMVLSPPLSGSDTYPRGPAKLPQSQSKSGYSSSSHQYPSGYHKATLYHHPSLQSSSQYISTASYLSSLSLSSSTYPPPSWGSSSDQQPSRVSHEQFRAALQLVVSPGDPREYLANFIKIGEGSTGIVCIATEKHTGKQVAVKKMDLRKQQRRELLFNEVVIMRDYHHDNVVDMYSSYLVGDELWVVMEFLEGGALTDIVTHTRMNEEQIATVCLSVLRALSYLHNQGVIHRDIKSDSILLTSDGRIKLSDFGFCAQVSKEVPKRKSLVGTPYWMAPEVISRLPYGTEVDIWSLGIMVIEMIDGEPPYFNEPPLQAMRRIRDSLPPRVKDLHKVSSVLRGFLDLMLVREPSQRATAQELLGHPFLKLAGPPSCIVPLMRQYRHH
Chain of Eukaryotic elongation factor 2 kinase (Homo sapiens), O00418 [H23R] (O00418 whole entry H23R, canonical isoform): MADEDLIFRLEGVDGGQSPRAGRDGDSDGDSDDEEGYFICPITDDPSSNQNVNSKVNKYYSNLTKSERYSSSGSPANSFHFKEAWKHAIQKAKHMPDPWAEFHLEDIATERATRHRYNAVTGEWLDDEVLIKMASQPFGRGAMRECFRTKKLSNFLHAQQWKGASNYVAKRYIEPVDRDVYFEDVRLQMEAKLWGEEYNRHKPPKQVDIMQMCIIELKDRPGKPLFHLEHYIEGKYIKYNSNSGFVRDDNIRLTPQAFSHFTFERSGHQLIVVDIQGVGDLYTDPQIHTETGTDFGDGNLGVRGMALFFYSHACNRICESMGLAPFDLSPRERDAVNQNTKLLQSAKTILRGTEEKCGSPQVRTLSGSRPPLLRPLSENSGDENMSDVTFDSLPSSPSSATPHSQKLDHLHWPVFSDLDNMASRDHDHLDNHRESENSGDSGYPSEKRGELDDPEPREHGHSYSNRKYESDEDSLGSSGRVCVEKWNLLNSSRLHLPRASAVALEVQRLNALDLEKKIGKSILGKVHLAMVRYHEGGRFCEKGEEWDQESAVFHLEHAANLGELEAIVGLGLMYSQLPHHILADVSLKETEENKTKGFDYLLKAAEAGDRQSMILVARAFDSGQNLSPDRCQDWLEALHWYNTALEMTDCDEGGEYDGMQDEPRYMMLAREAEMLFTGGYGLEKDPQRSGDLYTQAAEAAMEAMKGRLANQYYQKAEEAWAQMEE

`C[C@@H](c1ccccc1)n1nnc2cnc3ccc(-c4cnc5[nH]ccc5c4)cc3c21` gave an Activity [1] of 51%, an Activity [2] of 89% and an Activity [3] of 109%. The Activity [4] was 3%, the Activity [5] was 46% and the Activity [6] was 75%. It also gave an Activity [7] of 105%, an Activity [8] of 91% and an Activity [9] of 129%. The Activity [10] was 48%, the Kd [11] was greater than 10 µM and the Activity (Homo sapiens) was 80%. The Activity [12] was 63%, the Activity [13] was 90% and the Activity [14] was 90%. It also gave an Activity [15] of 68%, an Activity [16] of 110% and an Activity [17] of 6%. It also gave an Activity [18] of 68%, an Activity [19] of 18% and an Activity [20] of 41%.

Source: ChEMBL document CHEMBL4334471, “Discovery of 1,8-disubstituted-[1,2,3]triazolo[4,5-c]quinoline derivatives as a new class of Hippo signaling pathway inhibitors” (Bioorg Med Chem Lett, 2019)
